The list is not random: actives were taken first. Their share in the collection is about 2%.
STEP block: STEP (human) phosphatase inhibition; P54829; recombinant STEP, OMFP fluorogenic substrate, fluorescence; actives 0.25% (n = 360,000); inhibition, % at 20 µM; AID 588621;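 active means inhibition at 20 µM, scaled per plate between control wells, above about 37%, limit read from the data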;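 further: 0% = DMSO with enzyme and substrate and 100% = substrate only without enzyme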
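System: isolated STEP enzyme; schedule: 20 min enzyme reaction at room temperature, protected from light; medium: Bis-Tris buffer pH 6.0, 2.5 mM DTT, 0.005% Tween 20; signal: fluorescence, 480/540 nm; dosing: single compound dose of 20 µM, 1% DMSO final; also added: OMFP substrate, 25 µM final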
Scp1 inh: blocks human Scp-1 phosphatase activity. Q9GZU7. actives 0.88% (n = 340,000). inhibition, % at 20 µM. Recombinant Scp1, phosphopeptide, malachite green phosphate absorbance. AID 493091;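 active means inhibition above about 50% at 20 µM, limit read from the data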;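 further: plate controls were DMSO wells with enzyme for no effect and wells lacking enzyme for full effect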
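Test system: SCP-1 catalytic domain; Buffer or medium: Acidic Tris acetate buffer with magnesium and detergent; Also added: Phosphorylated 17-residue peptide substrate; Compound: single 20 µM dose, 1% DMSO; Schedule: enzyme reaction 45 min at room temperature, colour 5 min, stabilisation 30 min; Signal: Phosphate-binding colour reagent, absorbance read at 630 nm.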
LMPTP block: blocks human LMPTP phosphatase. P24666. inhibition, % at 20 µM. AID 651560. actives 0.22% (n = 360,000). recombinant LMPTP-A, OMFP fluorogenic substrate, fluorescence intensity;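 active means compounds that cut the enzyme signal by at least half of the control window in the single-dose screen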;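 further: plate controls were DMSO wells with enzyme plus substrate for no effect and substrate without enzyme for full effect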
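material = LMPTP-A | quantity = 0.625 nM enzyme | reagent = OMFP substrate, 400 µM final | buffer or medium = Bis-Tris pH 6.0, DTT, detergent | detection = endpoint fluorescence intensity from OMFP dephosphorylation | dosing = single 20 µM dose | read-out basis = % inhibition relative to no-enzyme and uninhibited control wells | control set = no-enzyme and uninhibited controls | timing = 50 min at room temperature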
DNMT1 inh: blocks human DNA methyltransferase DNMT1; P26358; DNMT1 molecular beacon, Hinp1I cleavage, fluorescence; inhibition (reported as % activation of signal), % at 10 µM; actives 0.83% (n = 360,000); AID 588458; in the data active means inhibition above about 50%
Target sequence (P26358 504-1616 limits assumed): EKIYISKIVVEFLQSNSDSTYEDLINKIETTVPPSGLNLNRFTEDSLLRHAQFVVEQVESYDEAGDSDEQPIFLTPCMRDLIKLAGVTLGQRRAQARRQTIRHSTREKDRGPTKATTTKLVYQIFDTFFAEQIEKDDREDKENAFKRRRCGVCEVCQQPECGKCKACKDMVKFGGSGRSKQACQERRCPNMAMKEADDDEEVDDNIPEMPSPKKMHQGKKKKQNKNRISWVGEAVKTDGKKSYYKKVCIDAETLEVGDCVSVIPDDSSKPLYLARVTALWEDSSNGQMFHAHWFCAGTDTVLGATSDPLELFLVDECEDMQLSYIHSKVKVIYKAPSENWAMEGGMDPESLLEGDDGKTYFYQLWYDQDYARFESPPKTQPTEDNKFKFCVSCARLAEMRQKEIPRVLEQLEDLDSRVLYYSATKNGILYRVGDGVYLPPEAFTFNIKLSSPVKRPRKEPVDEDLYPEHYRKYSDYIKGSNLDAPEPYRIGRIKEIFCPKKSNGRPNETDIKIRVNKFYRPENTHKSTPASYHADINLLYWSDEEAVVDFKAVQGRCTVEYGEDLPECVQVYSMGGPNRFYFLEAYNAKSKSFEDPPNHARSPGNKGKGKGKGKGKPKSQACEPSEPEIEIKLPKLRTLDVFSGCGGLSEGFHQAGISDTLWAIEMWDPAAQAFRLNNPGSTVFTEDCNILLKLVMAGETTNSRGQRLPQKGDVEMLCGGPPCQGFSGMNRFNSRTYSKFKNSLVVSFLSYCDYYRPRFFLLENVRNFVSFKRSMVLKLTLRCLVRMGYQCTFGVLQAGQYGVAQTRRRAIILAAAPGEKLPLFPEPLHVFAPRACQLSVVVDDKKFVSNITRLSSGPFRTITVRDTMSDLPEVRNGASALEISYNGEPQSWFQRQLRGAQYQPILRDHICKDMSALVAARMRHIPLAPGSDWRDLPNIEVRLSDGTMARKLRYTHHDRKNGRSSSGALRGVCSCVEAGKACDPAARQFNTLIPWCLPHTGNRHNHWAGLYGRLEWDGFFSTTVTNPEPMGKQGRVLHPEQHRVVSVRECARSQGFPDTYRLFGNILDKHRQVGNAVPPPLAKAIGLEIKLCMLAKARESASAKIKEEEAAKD
Rpn11 inh: Rpn11 (human) deubiquitinase inhibition; human 26S proteasome, Ub4-pepOG fluorescence polarization; 20S core pre-blocked with epoxomicin; inhibition, % at 20 µM; actives 0.59% (n = 360,000);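 active means inhibition at 20 µM, scaled to each plate's controls, above about 33%, limit read from the data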
Rpn11 inh conf: confirmation of human proteasome Rpn11 inhibitors. shares compounds with Rpn11 inh. AID 602318. inhibition, % at 20 µM. actives 29% (n = 1,900). purified human 26S proteasome, Ub4-pepOG fluorescence polarization; proteasome pretreated with epoxomicin
MMP-2 inh: MMP-2 (human) inhibition counter-screen; shares compounds with Rpn11 inh; recombinant MMP-2, FRET peptide cleavage fluorescence; inhibition, % at 20 µM; actives 4% (n = 1,900); AID 602330;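 further: human MMP-2 activated beforehand with APMA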
Thrombin FP: blocks bovine thrombin, flagging nonselective RPN11 hits; inhibition, % at 20 µM; shares compounds with Rpn11 inh; actives 13% (n = 1,900); bovine thrombin cleavage of Ub4-pepOG, fluorescence polarization; AID 602333;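 active means mean inhibition at least 40% at 20 µM, or signal 3 deviations below plate average, so some actives read negative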;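 further: plate controls were thrombin with DMSO for no effect and buffer wells lacking thrombin for full effect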
* hit, by the source's call; / = no result given. Unless noted, no stated cut-off is given here; in the data, active means inhibition above about 40%; inactive means the rest.

SMILES | STEP block | Scp1 inh | LMPTP block | DNMT1 inh | Rpn11 inh | Rpn11 inh conf | MMP-2 inh | Thrombin FP
O=C1c2ccccc2C(=O)c2cc(N3CCCCC3)ccc21 | 3 | -5 | 1 | 2 | 43* | 24 | -18 | 21
NS(=O)(=O)c1ccc(N=Nc2ccc(O)c3ncccc23)cc1 | 1 | -8 | 25 | -10 | 86* | 70* | 55* | 13
CC1=C(C(=O)Nc2ccccc2Cl)C(c2ccc(N(C)C)cc2)NC(=O)N1 (stereo unspecified) | 3 | 4 | 0 | -2 | 64* | 33 | 9 | 31
CC(C)C(=O)NC(c1ccccc1)c1cc([N+](=O)[O-])c2cccnc2c1O (stereo unspecified) | 2 | -11 | 8 | -4 | 45* | 47* | 43* | -1
O=C(C[C@H]1C[C@H](C(=O)N2CCOCC2)[C@@]2(CCC3CCCC3)c3[nH]c4cc(-c5ccco5)ccc4c3CCN2C1=O)NCCC1=CCCCC1 | 2 | 1 | 2 | -20 | 38* | 2 | -24 | -6
COc1ccc([C@H]2CC(=O)C=C(c3cccc4c3Oc3ccccc3S4)C2)cc1 | 1 | -9 | 4 | 1 | 8 | / | / | /
C/C(=N\NC(=O)c1ccc([N+](=O)[O-])cc1)c1c(O)cc(C)oc1=O | -5 | -6 | -1 | 1 | -5 | / | / | /
O=C1C=C(N2CCOCC2)c2cccc3cccc1c23 | 1 | / | 9 | 5 | -39 | / | / | /
COCCCNc1nc2cc(OC)c(OC)cc2c2nc(-c3ccccc3)nn12 | 2 | -7 | 2 | -8 | -1 | / | / | /
O=c1cc(CN2CCCCCCC2)c2ccccc2o1 | 5 | / | 53* | 22 | 46* | 17 | 12 | -5
CCOC(=O)c1ccc(-n2cccc2/C=C2\NC(=O)NC2=O)cc1 | 4 | -4 | 14 | 0 | 46* | 4 | -73 | -14
CCCCn1c(SCC(=O)NCc2ccco2)nc2c(sc3ccccc32)c1=O | 2 | 0 | 1 | 36 | 2 | / | / | /
O=c1c2c3c(sc2nc2n1N=C(c1cccs1)CS2)CCCC3 | -15 | -10 | -2 | 14 | 58* | 16 | -27 | -17
N#Cc1ccccc1OCC(=O)Nc1c(C(=O)C2CC2)oc2ccccc12 | 1 | -4 | -3 | 2 | 128* | 5 | -19 | -6
CC(CN1CCCCC1)OC(=O)c1ccco1 (stereo unspecified) | 1 | -3 | -1 | -1 | -2 | / | / | /
Cc1cc(N2CCN(c3ccc([N+](=O)[O-])c4cccnc34)CC2)c2ccccc2n1 | 11 | -13 | 97* | -31 | 45* | 48* | -64 | -18
Oc1ccc(CN2CCCc3ccccc32)c2cccnc12 | 3 | -11 | 19 | 27 | 44* | -11 | -3 | -14
CC(C)(C)Nc1cccccc1=O | 2 | -2 | 0 | -10 | 103* | 3 | -14 | -1
CCCc1cc(=O)oc2c(C)c(OC(C)C(=O)NCCN3CCOCC3)ccc12 (stereo unspecified) | -1 | -6 | -1 | -2 | 4 | / | / | /
C[C@H](CO)N1C[C@H](C)[C@@H](CN(C)S(C)(=O)=O)Oc2c(NC(=O)Nc3ccccc3)cccc2C1=O | -2 | 2 | -1 | 6 | -9 | / | / | /
O=C(Cn1c(=O)cnc2ccccc21)Nc1ccccc1N1CCOCC1 | -1 | -2 | 0 | 0 | -2 | / | / | /
COc1ccc(C2SCC(=O)N2c2c(C)n(C)n(-c3ccccc3)c2=O)cc1OC (stereo unspecified) | -13 | -6 | -1 | -9 | 31* | -2 | -29 | 1
Cc1cccc(C)c1Cn1c(C)c(C(=O)NCc2ccc([N+](=O)[O-])cc2)sc1=O | 2 | / | 2 | -2 | -2 | / | / | /
COc1cc(CC(=O)N2c3ccccc3N=C(c3ccccc3)C2C(=O)NCc2ccccc2)cc(OC)c1 (stereo unspecified) | / | / | 3 | / | / | / | / | /

Screening results (PubChem BioAssay)
